According to ChEMBL document CHEMBL1649282, “OXA-143, a novel carbapenem-hydrolyzing class D beta-lactamase in Acinetobacter baumannii” (2009):
Values after ≈ are worked out from the molar mass of the structure shown.

How the values were obtained:
Type in all cases: functional
Acinetobacter baumannii [1] = assay: Antimicrobial activity against Acinetobacter baumannii […] by Etest method
In short: (§1)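 Etest MICs were read following the manufacturer's instructions. A. baumannii 135040 is a blood-culture clinical isolate from a Brazilian ICU (2004); A. baumannii ATCC 19606 served as the reference strain.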

Acinetobacter baumannii [2] = assay: Antimicrobial activity against Acinetobacter baumannii […] by Etest method in presence of 4 ug/ml beta-lactamase inhibitor clavulanic acid; in short: as §1
Acinetobacter baumannii [3] = assay: Antimicrobial activity against Acinetobacter baumannii ATCC 19606 harboring plasmid PH98 by Etest method; settings: ATCC 19606 = CIP 70.34 = JCM 6841
In short: (§2)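 MICs of β-lactams determined by Etest following the manufacturer's instructions. Reference strains A. baumannii ATCC 19606 and E. coli TOP10 were tested alongside transformants carrying the cloned blaOXA-143: ATCC 19606 with pPH98 and TOP10 with pPH-1. For pPH-1 constructs, TOP10 transformants were selected on 50 μg/ml amoxicillin plus 30 μg/ml kanamycin.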

Acinetobacter baumannii [4] = assay: Antimicrobial activity against Acinetobacter baumannii ATCC 19606 harboring plasmid PH98 by Etest method in presence of 4 ug/ml beta-lactamase inhibitor clavulanic acid; settings: ATCC 19606 = CIP 70.34 = JCM 6841; in short: as §2
Acinetobacter baumannii [5] = assay: Antimicrobial activity against Acinetobacter baumannii ATCC 19606 by Etest method; settings: ATCC 19606 = CIP 70.34 = JCM 6841; in short: as §2
Acinetobacter baumannii [6] = assay: Antimicrobial activity against Acinetobacter baumannii ATCC 19606 by Etest method in presence of 4 ug/ml beta-lactamase inhibitor clavulanic acid; settings: ATCC 19606 = CIP 70.34 = JCM 6841; in short: as §1
Escherichia coli [7] = assay: Antimicrobial activity against Escherichia coli TOP10 harboring plasmid PH1 by Etest method; in short: as §2
Escherichia coli [8] = assay: Antimicrobial activity against Escherichia coli TOP10 harboring plasmid PH1 by Etest method in presence of 4 ug/ml beta-lactamase inhibitor clavulanic acid; in short: as §2
Escherichia coli [9] = assay: Antimicrobial activity against Escherichia coli TOP10 by Etest method; in short: as §2
Escherichia coli [10] = assay: Antimicrobial activity against Escherichia coli TOP10 by Etest method in presence of 4 ug/ml beta-lactamase inhibitor clavulanic acid
In short: (§3)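 Susceptibility was read by Etest, following the manufacturer's instructions. E. coli TOP10 without plasmid served as the reference host strain.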

Acinetobacter baumannii [11] = assay: Antimicrobial activity against Acinetobacter baumannii […] by Etest method in presence of 4 ug/ml beta-lactamase inhibitor Tazobactam; in short: as §1
Acinetobacter baumannii [12] = assay: Antimicrobial activity against Acinetobacter baumannii ATCC 19606 harboring plasmid PH98 by Etest method in presence of 4 ug/ml beta-lactamase inhibitor Tazobactam; settings: ATCC 19606 = CIP 70.34 = JCM 6841
In short: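 Susceptibility by Etest, run according to the manufacturer's instructions. The recipient strain is A. baumannii ATCC 19606 carrying recombinant plasmid pPH98. The same strain without the plasmid served as the reference. MICs for this strain were also determined by agar dilution following CLSI guidelines.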

Acinetobacter baumannii [13] = assay: Antimicrobial activity against Acinetobacter baumannii ATCC 19606 by Etest method in presence of 4 ug/ml beta-lactamase inhibitor Tazobactam; settings: ATCC 19606 = CIP 70.34 = JCM 6841; in short: as §1
Escherichia coli [14] = assay: Antimicrobial activity against Escherichia coli TOP10 harboring plasmid PH1 by Etest method in presence of 4 ug/ml beta-lactamase inhibitor Tazobactam
In short: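 Susceptibility was read by Etest, following the manufacturer's instructions. The test strain was E. coli TOP10 carrying recombinant plasmid pPH-1, which expresses blaOXA-143 from A. baumannii clinical isolate 135040 at a high level. The gene was introduced by Zero Blunt TOPO cloning, and transformants were selected on 50 μg/ml amoxicillin plus 30 μg/ml kanamycin.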

Escherichia coli [15] = assay: Antimicrobial activity against Escherichia coli TOP10 by Etest method in presence of 4 ug/ml beta-lactamase inhibitor Tazobactam; in short: as §3

SMILES | MIC (Acinetobacter baumannii [1]) | MIC (Acinetobacter baumannii [2]) | MIC (Acinetobacter baumannii [3]) | MIC (Acinetobacter baumannii [4]) | MIC (Acinetobacter baumannii [5]) | MIC (Acinetobacter baumannii [6]) | MIC (Escherichia coli [7]) | MIC (Escherichia coli [8]) | MIC (Escherichia coli [9]) | MIC (Escherichia coli [10]) | MIC (Acinetobacter baumannii [11]) | MIC (Acinetobacter baumannii [12]) | MIC (Acinetobacter baumannii [13]) | MIC (Escherichia coli [14]) | MIC (Escherichia coli [15])
CC1(C)S[C@@H]2[C@H](NC(=O)[C@H](N)c3ccc(O)cc3)C(=O)N2[C@H]1C(=O)O [AMOXICILLIN] | > 256 µg/mL | > 256 µg/mL | > 256 µg/mL | > 256 µg/mL | 32 µg/mL (≈ 87.6 µM) | 8 µg/mL | > 512 µg/mL | > 512 µg/mL | 4 µg/mL (≈ 10.9 µM) | 4 µg/mL |  |  |  |  | 
CO/N=C(\C(=O)N[C@@H]1C(=O)N2C(C(=O)[O-])=C(C[N+]3(C)CCCC3)CS[C@H]12)c1csc(N)n1 [CEFEPIME] | 4 µg/mL (≈ 8.32 µM) |  | 2 µg/mL (≈ 4.16 µM) |  | 1 µg/mL (≈ 2.08 µM) |  | 0.12 µg/mL (≈ 0.25 µM) |  |  |  |  |  |  |  | 
CO/N=C(\C(=O)N[C@@H]1C(=O)N2C(C(=O)O)=C(COC(C)=O)CS[C@H]12)c1csc(N)n1 [CEFOTAXIME] | > 256 µg/mL |  | 16 µg/mL (≈ 35.1 µM) |  | 8 µg/mL (≈ 17.6 µM) |  | 0.12 µg/mL (≈ 0.263 µM) |  | 0.12 µg/mL (≈ 0.263 µM) |  |  |  |  |  | 
CC(C)(O/N=C(\C(=O)N[C@@H]1C(=O)N2C(C(=O)[O-])=C(C[n+]3ccccc3)CS[C@H]12)c1csc(N)n1)C(=O)O [CEFTAZIDIME] | 256 µg/mL (≈ 468 µM) |  | 2 µg/mL (≈ 3.66 µM) |  | 2 µg/mL (≈ 3.66 µM) |  | 0.12 µg/mL (≈ 0.22 µM) |  | 0.06 µg/mL (≈ 0.11 µM) |  |  |  |  |  | 
C[C@@H](O)[C@H]1C(=O)N2C(C(=O)O)=C(SCCNC=N)C[C@H]12 [IMIPENEM ANHYDROUS] | > 32 µg/mL |  | 32 µg/mL (≈ 107 µM) |  | 0.19 µg/mL (≈ 0.635 µM) |  | 2 µg/mL (≈ 6.68 µM) |  |  |  |  |  |  |  | 
C[C@@H](O)[C@H]1C(=O)N2C(C(=O)O)=C(S[C@@H]3CN[C@H](C(=O)N(C)C)C3)[C@H](C)[C@H]12 [MEROPENEM] | > 32 µg/mL |  | 32 µg/mL (≈ 83.4 µM) |  | 0.19 µg/mL (≈ 0.495 µM) |  | 2 µg/mL (≈ 5.22 µM) |  | 0.12 µg/mL (≈ 0.313 µM) |  |  |  |  |  | 
CCN1CCN(C(=O)N[C@@H](C(=O)N[C@@H]2C(=O)N3[C@@H]2SC(C)(C)[C@@H]3C(=O)O)c2ccccc2)C(=O)C1=O [PIPERACILLIN] | > 256 µg/mL |  | 16 µg/mL (≈ 30.9 µM) |  | 4 µg/mL (≈ 7.73 µM) |  | 8 µg/mL (≈ 15.5 µM) |  | 1 µg/mL (≈ 1.93 µM) |  | > 256 µg/mL | 8 µg/mL | 4 µg/mL | 2 µg/mL | 0.5 µg/mL
CC1(C)S[C@@H]2[C@H](NC(=O)[C@H](C(=O)O)c3ccsc3)C(=O)N2[C@H]1C(=O)O [TICARCILLIN] | > 256 µg/mL |  | > 256 µg/mL |  | 4 µg/mL (≈ 10.4 µM) |  | 128 µg/mL (≈ 333 µM) |  | 4 µg/mL (≈ 10.4 µM) |  |  |  |  |  | 
